Results: ChEMBL document CHEMBL1649468, “AAC(6')-Iaf, a novel aminoglycoside 6'-N-acetyltransferase from multidrug-resistant Pseudomonas aeruginosa clinical isolates” (2009)
Values after ≈ are worked out from the molar mass of the structure shown.

How the values were obtained:
Pseudomonas aeruginosa [1] = assay: Antimicrobial activity against multidrug resistant Pseudomonas aeruginosa isolate IMCJ2S1 by microdilution method in presence of beta-lactamase inhibitor Tazobactam; format: functional
Pseudomonas aeruginosa [2] = assay: Antimicrobial activity against Pseudomonas aeruginosa isolate IMCJ799 by microdilution method in presence of beta-lactamase inhibitor Tazobactam; format: functional
Pseudomonas aeruginosa [3] = assay: Antimicrobial activity against rifampin-resistant Pseudomonas aeruginosa ATCC 27853 by microdilution method in presence of beta-lactamase inhibitor Tazobactam; format: functional
Pseudomonas aeruginosa [4] = assay: Antimicrobial activity against Pseudomonas aeruginosa isolate IMCJ798 by microdilution method in presence of beta-lactamase inhibitor Tazobactam; format: functional
Pseudomonas aeruginosa [5] = assay: Antimicrobial activity against Pseudomonas aeruginosa isolate IMCJ799 by microdilution method; format: functional
Outline: (§1)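 Broth microdilution MIC following CLSI-recommended protocols, tested on multidrug-resistant clinical P. aeruginosa isolates against a panel of individual aminoglycosides. MIC reported in μg/ml.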

Pseudomonas aeruginosa [6] = assay: Antimicrobial activity against multidrug resistant Pseudomonas aeruginosa isolate IMCJ2S1 by microdilution method; format: functional
Pseudomonas aeruginosa [7] = assay: Antimicrobial activity against multidrug resistant Pseudomonas aeruginosa by microdilution method; format: functional
Pseudomonas aeruginosa [8] = assay: Antimicrobial activity against Pseudomonas aeruginosa isolate IMCJ798 by microdilution method; format: functional; outline: as §1
Pseudomonas aeruginosa [9] = assay: Antimicrobial activity against rifampin-resistant Pseudomonas aeruginosa ATCC 27853 by microdilution method; format: functional
Escherichia coli [10] = assay: Antimicrobial activity against Escherichia coli JM109 transformant harboring pSTV28 plasmid expressing aac(6')-Iaf wild type gene by microdilution method; format: functional
Outline: (§2)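 Broth microdilution MICs followed CLSI protocols. The test strains were E. coli JM109 carrying the vector pSTV28 alone or pSTV28 bearing aac(6′)-Iaf (wild type or TTG→ATG start codon). Each strain was tested in Mueller-Hinton broth containing chloramphenicol (30 μg/ml) plus serial dilutions of individual aminoglycosides. MICs are reported in μg/ml.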

Escherichia coli [11] = assay: Antimicrobial activity against Escherichia coli JM109 transformant harboring pSTV28 plasmid by microdilution method
Escherichia coli [12] = assay: Antimicrobial activity against Escherichia coli JM109 transformant harboring pSTV28 plasmid expressing aac(6')-Iaf (TTG-ATG) mutant gene by microdilution method; format: functional; outline: as §2

## C[C@]1(Cn2ccnn2)[C@H](C(=O)O)N2C(=O)C[C@H]2S1(=O)=O [TAZOBACTAM]
Pseudomonas aeruginosa [1]
  MIC: 256 µg/mL
Pseudomonas aeruginosa [2]
  MIC: 256 µg/mL
Pseudomonas aeruginosa [3]
  MIC: 4 µg/mL
Pseudomonas aeruginosa [4]
  MIC: 256 µg/mL

## C[C@@H](O)[C@H]1C(=O)N2C(C(=O)O)=C(S[C@@H]3CN[C@H](C(=O)N(C)C)C3)[C@H](C)[C@H]12 [MEROPENEM]
Pseudomonas aeruginosa [5]
  MIC: > 512 µg/mL
Pseudomonas aeruginosa [6]
  MIC: 512 µg/mL (≈ 1340 µM)
Pseudomonas aeruginosa [7]
  MIC: ≥ 16 µg/mL
Pseudomonas aeruginosa [8]
  MIC: > 512 µg/mL
Pseudomonas aeruginosa [9]
  MIC: 1 µg/mL (≈ 2.61 µM)

## C[C@H]1[C@H](NC(=O)/C(=N\OC(C)(C)C(=O)O)c2csc(N)n2)C(=O)N1S(=O)(=O)O [AZTREONAM]
Pseudomonas aeruginosa [5]
  MIC: 64 µg/mL (≈ 147 µM)
Pseudomonas aeruginosa [6]
  MIC: 128 µg/mL (≈ 294 µM)
Pseudomonas aeruginosa [8]
  MIC: 64 µg/mL (≈ 147 µM)
Pseudomonas aeruginosa [9]
  MIC: 2 µg/mL (≈ 4.59 µM)

## CN[C@@H]1[C@@H](O)[C@@H](O[C@@H]2[C@@H](O)[C@H](O[C@H]3OC(CN)=CC[C@H]3N)[C@@H](N)C[C@H]2N)OC[C@]1(C)O [SISOMICIN]
Pseudomonas aeruginosa [5]
  MIC: 32 µg/mL (≈ 71.5 µM)
Escherichia coli [10]
  MIC: 1 µg/mL (≈ 2.23 µM)
Escherichia coli [11]
  MIC: 0.5 µg/mL (≈ 1.12 µM)
Escherichia coli [12]
  MIC: 2 µg/mL (≈ 4.47 µM)
Pseudomonas aeruginosa [8]
  MIC: 32 µg/mL (≈ 71.5 µM)

## NCC[C@H](O)C(=O)N[C@@H]1C[C@H](N)[C@@H](O[C@H]2O[C@H](CN)[C@@H](O)[C@H](O)[C@H]2O)[C@H](O)[C@H]1O[C@H]1O[C@H](CO)[C@@H](O)[C@H](N)[C@H]1O [AMIKACIN]
Pseudomonas aeruginosa [5]
  MIC: 128 µg/mL (≈ 219 µM)
Escherichia coli [10]
  MIC: 16 µg/mL (≈ 27.3 µM)
Pseudomonas aeruginosa [6]
  MIC: 128 µg/mL (≈ 219 µM)
Escherichia coli [11]
  MIC: 1 µg/mL (≈ 1.71 µM)
Escherichia coli [12]
  MIC: 32 µg/mL (≈ 54.6 µM)
Pseudomonas aeruginosa [7]
  MIC: ≥ 32 µg/mL
Pseudomonas aeruginosa [8]
  MIC: 128 µg/mL (≈ 219 µM)
Pseudomonas aeruginosa [9]
  MIC: 2 µg/mL (≈ 3.42 µM)

## CN[C@@H]1[C@@H](O)C(O[C@@H]2[C@@H](O)[C@H](OC3O[C@H](CN)[C@@H](O)[C@H](O)[C@H]3O)[C@@H](N)C[C@H]2NC(=O)[C@@H](O)CN)OC[C@]1(C)O (some centres undefined) [ISOPAMICIN]
Pseudomonas aeruginosa [5]
  MIC: > 128 µg/mL
Escherichia coli [10]
  MIC: 4 µg/mL (≈ 7.02 µM)
Escherichia coli [11]
  MIC: 1 µg/mL (≈ 1.76 µM)
Escherichia coli [12]
  MIC: 16 µg/mL (≈ 28.1 µM)
Pseudomonas aeruginosa [8]
  MIC: > 128 µg/mL

## NC[C@@H]1O[C@H](O[C@H]2[C@@H](O)[C@H](O[C@@H]3[C@@H](O)[C@H](N)C[C@H](N)[C@H]3O[C@H]3O[C@H](CN)[C@@H](O)[C@H](O)[C@H]3N)O[C@@H]2CO)[C@H](N)[C@@H](O)[C@@H]1O [FRAMYCETIN]
Pseudomonas aeruginosa [5]
  MIC: 8 µg/mL (≈ 13 µM)
Escherichia coli [10]
  MIC: 4 µg/mL (≈ 6.51 µM)
Escherichia coli [11]
  MIC: 2 µg/mL (≈ 3.25 µM)
Escherichia coli [12]
  MIC: 4 µg/mL (≈ 6.51 µM)
Pseudomonas aeruginosa [8]
  MIC: 8 µg/mL (≈ 13 µM)

## POLYMYXIN B
Pseudomonas aeruginosa [5]
  MIC: 4 µg/mL
Pseudomonas aeruginosa [6]
  MIC: 2 µg/mL
Pseudomonas aeruginosa [8]
  MIC: 4 µg/mL
Pseudomonas aeruginosa [9]
  MIC: 2 µg/mL

## CC1COc2c(N3CCN(C)CC3)c(F)cc3c(=O)c(C(=O)O)cn1c23 (centres undefined) [OFLOXACIN]
Pseudomonas aeruginosa [5]
  MIC: > 128 µg/mL
Pseudomonas aeruginosa [7]
  MIC: ≥ 4 µg/mL
Pseudomonas aeruginosa [8]
  MIC: > 128 µg/mL
Pseudomonas aeruginosa [9]
  MIC: < 0.5 µg/mL

## NC[C@@H]1CC[C@@H](N)[C@@H](O[C@H]2[C@H](O)[C@@H](O[C@H]3O[C@H](CO)[C@@H](O)[C@H](N)[C@H]3O)[C@H](N)C[C@@H]2N)O1 [DIBEKACIN]
Pseudomonas aeruginosa [5]
  MIC: > 128 µg/mL
Escherichia coli [10]
  MIC: 16 µg/mL (≈ 35.4 µM)
Escherichia coli [11]
  MIC: 1 µg/mL (≈ 2.21 µM)
Escherichia coli [12]
  MIC: 32 µg/mL (≈ 70.9 µM)
Pseudomonas aeruginosa [8]
  MIC: > 128 µg/mL

## CCN1CCN(C(=O)N[C@@H](C(=O)N[C@@H]2C(=O)N3[C@@H]2SC(C)(C)[C@@H]3C(=O)O)c2ccccc2)C(=O)C1=O [PIPERACILLIN]
Pseudomonas aeruginosa [5]
  MIC: 256 µg/mL (≈ 495 µM)
Pseudomonas aeruginosa [6]
  MIC: 256 µg/mL (≈ 495 µM)
Pseudomonas aeruginosa [8]
  MIC: 256 µg/mL (≈ 495 µM)
Pseudomonas aeruginosa [9]
  MIC: < 4 µg/mL

## NC[C@H]1O[C@H](O[C@H]2[C@H](O)[C@@H](O[C@H]3O[C@H](CO)[C@@H](O)[C@H](N)[C@H]3O)[C@H](N)C[C@@H]2N)[C@H](N)C[C@@H]1O [TOBRAMYCIN]
Pseudomonas aeruginosa [5]
  MIC: 32 µg/mL (≈ 68.4 µM)
Escherichia coli [10]
  MIC: 4 µg/mL (≈ 8.56 µM)
Escherichia coli [11]
  MIC: 0.125 µg/mL (≈ 0.267 µM)
Escherichia coli [12]
  MIC: 4 µg/mL (≈ 8.56 µM)
Pseudomonas aeruginosa [8]
  MIC: 32 µg/mL (≈ 68.4 µM)

## NCC[C@H](O)C(=O)N[C@@H]1C[C@H](N)[C@@H](O[C@H]2O[C@H](CN)CC[C@H]2N)[C@H](O)[C@H]1O[C@H]1O[C@H](CO)[C@@H](O)[C@H](N)[C@H]1O [ARBEKACIN]
Pseudomonas aeruginosa [5]
  MIC: 16 µg/mL (≈ 29 µM)
Escherichia coli [10]
  MIC: 4 µg/mL (≈ 7.24 µM)
Pseudomonas aeruginosa [6]
  MIC: 2 µg/mL (≈ 3.62 µM)
Escherichia coli [11]
  MIC: 2 µg/mL (≈ 3.62 µM)
Escherichia coli [12]
  MIC: 4 µg/mL (≈ 7.24 µM)
Pseudomonas aeruginosa [8]
  MIC: 8 µg/mL (≈ 14.5 µM)
Pseudomonas aeruginosa [9]
  MIC: < 0.5 µg/mL

## CCN[C@@H]1C[C@H](N)[C@@H](O[C@H]2OC(CN)=CC[C@H]2N)[C@H](O)[C@H]1O[C@H]1OC[C@](C)(O)[C@H](NC)[C@H]1O [NETILMICIN]
Pseudomonas aeruginosa [5]
  MIC: > 128 µg/mL
Escherichia coli [10]
  MIC: 8 µg/mL (≈ 16.8 µM)
Escherichia coli [11]
  MIC: 0.5 µg/mL (≈ 1.05 µM)
Escherichia coli [12]
  MIC: 8 µg/mL (≈ 16.8 µM)
Pseudomonas aeruginosa [8]
  MIC: > 128 µg/mL

## NC[C@H]1O[C@H](O[C@H]2[C@H](O)[C@@H](O[C@H]3O[C@H](CO)[C@@H](O)[C@H](N)[C@H]3O)[C@H](N)C[C@@H]2N)[C@H](O)[C@@H](O)[C@@H]1O [KANAMYCIN]
Pseudomonas aeruginosa [5]
  MIC: > 128 µg/mL
Escherichia coli [10]
  MIC: 64 µg/mL (≈ 132 µM)
Escherichia coli [11]
  MIC: 2 µg/mL (≈ 4.13 µM)
Escherichia coli [12]
  MIC: 128 µg/mL (≈ 264 µM)
Pseudomonas aeruginosa [8]
  MIC: > 128 µg/mL

## C[C@@H](O)[C@H]1C(=O)N2C(C(=O)O)=C(SCCNC=N)C[C@H]12 [IMIPENEM ANHYDROUS]
Pseudomonas aeruginosa [5]
  MIC: 128 µg/mL (≈ 428 µM)
Pseudomonas aeruginosa [6]
  MIC: 128 µg/mL (≈ 428 µM)
Pseudomonas aeruginosa [8]
  MIC: 128 µg/mL (≈ 428 µM)
Pseudomonas aeruginosa [9]
  MIC: 4 µg/mL (≈ 13.4 µM)

## CC(C)(O/N=C(\C(=O)N[C@@H]1C(=O)N2C(C(=O)[O-])=C(C[n+]3ccccc3)CS[C@H]12)c1csc(N)n1)C(=O)O [CEFTAZIDIME]
Pseudomonas aeruginosa [5]
  MIC: 512 µg/mL (≈ 937 µM)
Pseudomonas aeruginosa [6]
  MIC: 512 µg/mL (≈ 937 µM)
Pseudomonas aeruginosa [8]
  MIC: 512 µg/mL (≈ 937 µM)
Pseudomonas aeruginosa [9]
  MIC: < 1 µg/mL

## GENTAMICIN
Pseudomonas aeruginosa [5]
  MIC: 2 µg/mL
Escherichia coli [10]
  MIC: 1 µg/mL
Pseudomonas aeruginosa [6]
  MIC: 16 µg/mL
Escherichia coli [12]
  MIC: 1 µg/mL
Pseudomonas aeruginosa [8]
  MIC: 4 µg/mL
Pseudomonas aeruginosa [9]
  MIC: < 1 µg/mL
